The data set is described as follows: Toxicity liver stage against HepG2, at 10uM. The class given is cell-based. Set-up: test concentration 10 uM, cell line HepG2-A16-CD81EGFP. The following applies: human, HepG2-A16-CD81EGFP cells; read-out: INHIBITION
The method, boiled down: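 Uninfected HepG2-A16-CD81EGFP cells, 3 × 10^3 per well, 1536-well, plated on prespotted compound at 10 μM final, parasite-free screening media added to match infected plates; puromycin 10 μM positive, DMSO 0.5% negative; run in parallel with 48 h PbLuc assay at 37 °C, 5% CO2; viability by CellTiter-Glo luminescence, normalized to controls.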
As for `COc1cc2c(nn1)CCN(Cc1ncc(C(C)(C)C)o1)C2`, the cytotoxicity at 10 µM is -6.44%.

For the compound `CC(=O)N1CC(C(=O)NC(C)c2cnn(C)c2C)C1` (stereo not given), the cytotoxicity at 10 µM stood at 4.65%. Regarding `CCc1n[nH]c(=O)c(C(=O)N2CCSCC2)c1CC`, the cytotoxicity at 10 µM is 19.5%. Regarding `CCC1(C(=O)O)CCCN(C(=O)c2ccc(O)c(Cl)c2)C1` (stereo not given), the cytotoxicity at 10 µM was -8.87%.

Regarding `O=C([C@@H]1COC[C@H]2CN(C3CCOCC3)C[C@H]21)N1CCCCO1`, the cytotoxicity at 10 µM is -6.28%. The same measure for `CN(C)C(=O)Cc1ccccc1NCc1nc(Cc2ccccc2)no1`: 1.9%; for `COc1ccc(-c2nc(C3CCNCC3)cc3c2ncn3C)cc1`: -124%; for `CCn1ncc2c1CCCC2NCc1ccc2c(c1)OCCO2` (stereo not given): -9.12%. The same measure for `CCc1noc(CNc2ccc(CC(=O)N3CCSCC3)cc2)n1`: 3.73%; for `CCN(C)C(=O)Cn1c(-c2ccco2)nn(-c2ccccc2OC)c1=O`: 0.832%. For the compound `Cc1oncc1C(=O)N1CC[C@H]2[C@@H]1CCC(=O)N2CC1CC1`, the cytotoxicity at 10 µM is 6.42%. Consider `Cn1cc(C(=O)OC2CN(c3nc4c(C(F)(F)F)cccc4s3)C2)nn1`, for which the cytotoxicity at 10 µM was -11.8%.

With `Cc1cccc(CN2CCC23CCCNC3)n1` (stereo not given), the cytotoxicity at 10 µM was 2.55%. `CC(C)(N)C(=O)N1CCC(c2nccnc2Oc2ccccc2F)CC1`: the cytotoxicity at 10 µM is -13.9%.

Turning to `CC(C)COCC(NC(=O)CSc1nnc[nH]1)c1ccco1` (stereo not given), the cytotoxicity at 10 µM was determined as 11.4%. Consider `CCC(Oc1ccccc1)c1nn2c(CN(CC)CC)nnc2s1` (stereo not given), for which the cytotoxicity at 10 µM was 4.91%.

`CC(C)NS(=O)(=O)c1cc(C(=O)O)cc(-c2ccccc2F)c1`: the cytotoxicity at 10 µM was -7.56%. Turning to `CN(Cc1cccnc1)[C@@H]1CN(C(=O)c2ccno2)[C@@H]2CCCO[C@H]12`, the cytotoxicity at 10 µM was -118%. Turning to `CC(C)N1[C@H](Cn2cccn2)C[C@@H]2CN(Cc3ccoc3)CC[C@@H]21`, the cytotoxicity at 10 µM is -153%. The same measure for `Cc1cn2c(n1)CCC(NC(=O)c1cc(C3CC3)[nH]n1)C2` (stereo not given): -16.9%; for `CCn1c(-c2ccccc2)nn(CC(=O)NCCc2ccc(C)o2)c1=O`: -0.545%. Regarding `O=C(Nc1ccccc1)c1nn(C2CCS(=O)(=O)C2)c2c1CCCC2` (stereo not given), the cytotoxicity at 10 µM was -9.75%. On to `Cc1ccnc(NC(=O)C2CCN(CCCc3cn[nH]c3)CC2)c1`, for which the cytotoxicity at 10 µM was -49%. On to `CCn1nc(C)c(CN(Cc2ccccn2)Cc2ccccc2Cl)c1C`, for which the cytotoxicity at 10 µM was 5.17%. For `O=C(CC1[C@H]2CN(C(=O)CO)C[C@@H]12)Nc1cccnc1` (stereo not given in full), the cytotoxicity at 10 µM was 9.19%.

Take `COc1ccc(C(=O)O)cc1-c1cccc(C(C)N(C)C)c1` (stereo not given): the cytotoxicity at 10 µM is -7.13%. On to `CCCc1n[nH]c(C2CN(CCCOc3ccccc3)CCO2)n1` (stereo not given), for which the cytotoxicity at 10 µM was -0.409%. For `Cc1nnc(N2C[C@H]3OCC[C@H]3[C@H](C(=O)NCC3CC3)C2)s1`, the cytotoxicity at 10 µM was 2.03%. The same measure for `O=S(=O)(C1CC1)N1CCc2ncnc(N3CCOCC3)c2CC1`: -109%; for `Cc1ccc(CN(C)C(=O)CN2CCCCC2Cn2cncn2)cc1` (stereo not given): 17.7%; for `Cc1nnc(SCC(=O)c2cc3c(cc2Cl)NC(=O)C3)o1`: -5.28%. As for `COCCN1C[C@H]2CN(Cc3cccc(OC(F)(F)F)c3)CCN2C1=O`, the cytotoxicity at 10 µM turned out to be 2.67%. Turning to `CCOC(=O)CN1CCC2(CC1)CC(=O)c1ccc(OC)cc1O2`, the cytotoxicity at 10 µM is 6.2%. Turning to `CCOCCN1C[C@H](C(=O)Nc2cccnc2)[C@@H]2CCO[C@@H]2C1`, the cytotoxicity at 10 µM is -101%. Regarding `CN(C)C(=O)N1CCN(Cc2nnc(C(C)(C)C)o2)CC1`, the cytotoxicity at 10 µM came out at 0.278%. For `CNS(=O)(=O)c1ccc(CNC(=O)N2CCOC(C)C2)cc1` (stereo not given), the cytotoxicity at 10 µM was 9.15%. In the case of `O=C([C@@H]1C[C@@H]2CCN(C3CCOCC3)C[C@H]2O1)N1CCCC1`, the cytotoxicity at 10 µM amounted to 4.5%. With `CN1[C@@H]2CC[C@H]1CN(c1nc(-c3ccncc3)nc3c1cnn3C)CC2`, the cytotoxicity at 10 µM stood at 38.7%.

Consider `CC(=O)N1CCCC(c2ccc(Cc3ccccc3)cn2)C1` (stereo not given), for which the cytotoxicity at 10 µM was -20.6%. For `CCO[C@H]1CO[C@@]2(CCCN(C(=O)c3ccc(OC)c(F)c3)C2)C1`, the cytotoxicity at 10 µM came out at 5.69%.

Consider `CCc1nnc2n1CCN(Cc1nc(-c3ccoc3)no1)C2`, for which the cytotoxicity at 10 µM is -4.1%. The same measure for `CN(c1cccnn1)C1CCN(C(=O)Cc2c[nH]c3ccccc23)CC1`: -20.1%; for `CC(=O)N1CCC[C@H]1C(=O)NCCCN(C(C)C)S(C)(=O)=O`: -13%; for `CN1CCCC1c1cccc(Cc2ccc(F)cc2)n1` (stereo not given): 4.3%.

For `Cc1nnc(NC(=O)CCc2c(C)nn3cnnc3c2C)s1`, the cytotoxicity at 10 µM is -1.7%. On to `Cc1ccc(CNC(=O)c2cc(CN3CCC(O)CC3)on2)s1`, for which the cytotoxicity at 10 µM is -48.5%. The same measure for `CCC(CO)N(C/C(C)=C/c1ccco1)Cc1ccccn1` (stereo not given): -2.46%. The same measure for `Cc1cc(C(N)=O)ccc1NC(=O)N1CCN(c2cccs2)CC1`: 10.1%; for `CC(=O)c1c(C)nn(CC(=O)N2CCCC2c2ccc(C(N)=O)s2)c1C` (stereo not given): 1.16%. For `CCOCCCNC(=O)C1(C)CCC(=O)N1c1ccccc1OC` (stereo not given), the cytotoxicity at 10 µM worked out at 2.89%. As for `CC1C(=O)Nc2cccnc2N1S(=O)(=O)c1ccc(C#N)c(Cl)c1` (stereo not given), the cytotoxicity at 10 µM is -6.75%.

Turning to `O=C(Cc1cccc(F)c1)NCCNCc1cccc(O)c1`, the cytotoxicity at 10 µM was -9.5%.

For `N#Cc1ccnc(N2CCC(c3nccn3Cc3cscn3)CC2)c1`, the cytotoxicity at 10 µM was -12.4%. As for `Cn1cnc(S(=O)(=O)N2CCCc3c(F)cc(F)cc32)c1Cl`, the cytotoxicity at 10 µM is 0.333%. For `Cc1cccc(C(C(=O)NCc2csc(-c3ncccn3)n2)N(C)C)c1` (stereo not given), the cytotoxicity at 10 µM was 2.14%. The same measure for `Cc1ccc(O)c(CN2CCc3nc(-c4cccnc4)nc(O)c3C2)c1`: 5.19%; for `Cc1cc(C)c(OCC(=O)NS(=O)(=O)c2cccnc2)c(C)c1`: -1.35%; for `O=C(NCCn1nc(-n2cncn2)ccc1=O)c1ccc(F)cc1F`: -8.78%.

For the compound `Cc1c(Cl)cc(C(=O)N(CCO)Cc2nccn2C)cc1Cl`, the cytotoxicity at 10 µM worked out at 2.66%. On to `COCC(=O)N1CCC2(CCN(Cc3ccccn3)CC2)CC1`, for which the cytotoxicity at 10 µM was -6.62%.

Take `c1cncc(CN2CCCC3(COCCN(c4nccs4)C3)C2)c1` (stereo not given): the cytotoxicity at 10 µM was -80.4%. `Cn1ncc2cnn(CC(O)COCc3ccccc3Cl)c2c1=O` (stereo not given): the cytotoxicity at 10 µM turned out to be 3.8%.

On to `NC(=O)C1CCN(Cn2nc(-c3ccc(F)cc3)oc2=O)CC1`, for which the cytotoxicity at 10 µM was -19.6%. Turning to `CN1CCCCC1c1ccc(-n2ccnc2)nc1` (stereo not given), the cytotoxicity at 10 µM stood at 5.01%.

With `COCC[C@]1(O)CCN(Cc2nnc(C)s2)C[C@H]1C`, the cytotoxicity at 10 µM is 8.62%.

In the case of `CC(C)N1CCC2(CCCNC2)C1=O` (stereo not given), the cytotoxicity at 10 µM turned out to be 0.906%.

Turning to `CCC(=O)CNC(=O)CCn1nc2ccccn2c1=O`, the cytotoxicity at 10 µM was found to be 9.5%. For `CCOc1nnc(CN2CCCC(c3nc4ccccc4[nH]3)C2)s1` (stereo not given), the cytotoxicity at 10 µM was 14.6%. The same measure for `O=C(c1ncn2c1CNS(=O)(=O)c1ccccc1-2)N1CCCCCC1`: 9.79%; for `CCN1CCCC1(C)c1nc(C)cc(N)n1` (stereo not given): -2.17%.

The record behind these values is ChEMBL document CHEMBL4513216, “Probing the Open Global Health Chemical Diversity Library for Multistage-Active Starting Points for Next-Generation Antimalarials” (ACS Infect Dis, 2020).
